Results pooled from the literature.
Lines come from different studies, so protocols differ.
Cell line: A549
Observed: cell growth or viability

Structure (SMILES)	assay	conditions	endpoint	result
O=C1OC2(c3ccc(O)cc3Oc3cc(O)ccc32)c2ccccc21	CCK-8	48 h	CC50	> 200 µM
COc1cccc2c1C(=O)c1c(O)c3c(c(O)c1C2=O)C[C@@](O)(C(=O)CO)C[C@@H]3O[C@H]1C[C@H](N)[C@H](O)[C@H](C)O1	MTT	48 h	IC50	1.4 µM
O=C1OC2(c3ccccc31)c1ccc(O)c(I)c1Oc1c2ccc(O)c1I	CCK-8	48 h	CC50	> 200 µM
C=C(C)[C@H](CC=C(C)C)Cc1c(O)cc(O)c2c1O[C@H](c1ccccc1O)CC2=O	MTT	48 h	IC50	36.1 µM
COc1ccc(S(=O)(=O)ON=C2C=C(C)C(=O)C(C)=C2)cc1			CC50	> 30 µM
Nc1nc(N)c2nc(CNc3ccc(C(=O)c4ccccc4)cc3)cnc2n1	ATP luminescence		GI50	13.7 µM
O=C1OC2(c3ccccc31)c1ccc(O)c(Cl)c1Oc1c2ccc(O)c1Cl	CCK-8	48 h	CC50	> 200 µM
O=C(O)CCCC/C=C\CCCc1ccccc1	MTS		IC50	61 µM
Nc1nc(N)c2nc(CNc3cccc4ccccc34)cnc2n1	ATP luminescence		GI50	1.29 µM
O=C(O)CCCCC#CCCCC1CCCCC1	MTS	24 h	IC50	40 µM
C=C(C)[C@H](CC=C(C)C)Cc1c(O)cc(O)c2c1O[C@H](c1ccc(O)cc1O)CC2=O	MTT	48 h	IC50	18.1 µM
O=C1OC2(c3cc(I)c(O)c(I)c3Oc3c2cc(I)c(O)c3I)c2c(Cl)c(Cl)c(Cl)c(Cl)c21	CCK-8	48 h	CC50	> 200 µM
C=C(C)C(O)Cc1c(O)c(CC=C(C)C)c2occ(-c3ccc(O)cc3)c(=O)c2c1O (stereo not drawn)	MTT	100 µg/mL	viability	91.6%
O=C1OC2(c3ccc(O)cc3Oc3cc(O)ccc32)c2ccc(NC(=S)NCCS)cc21	CCK-8	48 h	CC50	> 200 µM
CCN(Cc1cnc2nc(N)nc(N)c2n1)c1ccc(C(=O)c2ccccc2)cc1	ATP luminescence		GI50	0.23 µM
